# DNA FID counter = counter-screen for HCV NS3 helicase inhibitors: DNA intercalator displacement | 290,000 compounds, 0.17% hits | inhibition, % at 7.9 µM | DNA fluorescent intercalator displacement, fluorescence; in the data active = inhibition above about 37%;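 note: 0% = vehicle and 100% = reference compound; higher means more ethidium bromide displaced from hairpin DNA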
# VIM-2 inh = inhibitors of Pseudomonas aeruginosa VIM-2 metallo-beta-lactamase | purified VIM-2, nitrocefin hydrolysis, epi-absorbance fluorescence | inhibition, % at 5.6 µM | 290,000 compounds, 0.89% hits | AID 1527;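 active = inhibition above the mean of all tested compounds plus 3 SD, cutoff set per screening run, cut at about 7.5% in these data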;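 note: red hydrolysis product quenches plate fluorescence so inhibitors raise well fluorescence; 0% = enzyme with DMSO and 100% = DMSO without enzyme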
# IMP-1 inhibitor = inhibitors of Pseudomonas aeruginosa IMP-1 metallo-beta-lactamase. purified IMP-1, nitrocefin hydrolysis, epi-absorbance fluorescence. inhibition, % at 5.6 µM. 290,000 compounds, 0.45% hits. AID 1556;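 active = inhibition above the mean plus 3 SD of all compounds in the same screening run, cut at about 4.5% in these data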;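 note: 0% = IMP-1 with DMSO and 100% = DMSO wells lacking enzyme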
#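 assay system = purified recombinant IMP-1 metallo-beta-lactamase enzyme | schedule = 15 min preincubation plus 25 min reaction at 25 °C | signal = Epi-absorbance fluorescence, 480 nm excitation, 530 nm emission | read-out basis = percent inhibition from optical density relative to buffer-blank wells | controls = IMP-1 with DMSO as 0%, enzyme-free DMSO as 100%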
# RAD54 inh = inhibitors of human RAD54 branch migration. 360,000 compounds, 0.14% hits. RAD54 Holliday junction branch migration, FAM/BHQ fluorescence. Q92698. inhibition, % at 10.4 µM;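 active = mean normalized replicate activity at least 40 and at least half of replicates scoring 40 or more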;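 note: 0% = median of neutral control wells and 100% = median of positive control wells; inhibitors cause a drop in the FAM fluorescence signal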
# Target sequence (Q92698 whole entry, looked up): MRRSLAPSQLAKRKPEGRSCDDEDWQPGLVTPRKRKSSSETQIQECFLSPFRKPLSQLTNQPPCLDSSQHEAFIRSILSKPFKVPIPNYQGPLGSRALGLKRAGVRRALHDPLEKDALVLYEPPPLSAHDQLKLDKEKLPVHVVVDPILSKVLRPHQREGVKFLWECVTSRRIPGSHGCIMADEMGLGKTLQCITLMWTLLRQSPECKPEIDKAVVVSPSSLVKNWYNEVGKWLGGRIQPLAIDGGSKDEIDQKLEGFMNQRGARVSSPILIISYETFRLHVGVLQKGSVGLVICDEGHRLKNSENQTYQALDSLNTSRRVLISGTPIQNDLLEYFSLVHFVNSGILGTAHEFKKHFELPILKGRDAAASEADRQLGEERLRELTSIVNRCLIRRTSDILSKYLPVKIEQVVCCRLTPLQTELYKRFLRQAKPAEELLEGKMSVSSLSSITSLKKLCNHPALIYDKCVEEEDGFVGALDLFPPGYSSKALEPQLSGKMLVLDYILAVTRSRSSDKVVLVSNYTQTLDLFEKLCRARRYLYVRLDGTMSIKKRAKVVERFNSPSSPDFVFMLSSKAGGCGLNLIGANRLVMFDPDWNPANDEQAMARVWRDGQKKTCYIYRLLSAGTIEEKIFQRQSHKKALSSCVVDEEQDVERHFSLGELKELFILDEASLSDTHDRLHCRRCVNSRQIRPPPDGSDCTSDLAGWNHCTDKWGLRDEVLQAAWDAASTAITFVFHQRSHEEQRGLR
# PvdQ inh = blocks Pseudomonas aeruginosa PvdQ acylase activity | purified PvdQ acylase, fluorescence plate reader | inhibition, % at 10 µM | 340,000 compounds, 0.063% hits | AID 488965; in the data active = inhibition above about 30%, passing the limit was not always enough;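 note: 0% = vehicle neutral wells and 100% = reference inhibitor wells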
# Numbers without * were called inactive; x = not tested or not shown. Rows were chosen to be rich in hits. Some 1% of all compounds tested hit in one or more screens of this group.
SMILES,DNA FID counter,VIM-2 inh,IMP-1 inhibitor,RAD54 inh,PvdQ inh
Cc1ccc(S(=O)(=O)Nc2ccc3c(c2)C(=O)N([C@H](C)CO)C[C@H](C)[C@@H](CN(C)Cc2ccc(Cl)c(Cl)c2)OCCCC[C@H](C)O3)cc1,x,x,x,-10,x
CN(C)c1ccc(/C=C/c2ccc3c4ccccc4ccc3[n+]2-c2ccccc2)cc1,78*,-1,-9,74*,4
CC1CCc2c(nc3sc4c(c3c2N)CCCC4)C1 (stereo not given),3,8.1*,0,-2,-14
Cc1ccc(-c2c(C(=O)O)c(C(=O)O)c3n2CCC3)cc1,-10,9.8*,-2,x,-11
O=C(N/N=C/c1sc(=O)n(Cc2ccc(Br)cc2)c1Cl)c1ccco1,-39,2,24*,x,6
COc1ccc(-c2cnc3c(c2)C(=O)N([C@H](C)CO)C[C@H](C)[C@H](CN(C)C(=O)Nc2ccc(F)cc2)O3)cc1,x,x,x,-7,x
O=C(C[C@@H]1CC[C@H]2[C@@H](COC[C@@H](O)CN2Cc2cccc(Cl)c2)O1)NCC1CCCCC1,x,x,x,-5,x
COc1ccc(NC(=O)N(C)C[C@@H]2OCc3ccccc3-c3ccccc3C(=O)N([C@H](C)CO)C[C@@H]2C)cc1,x,x,x,7,x
O=C1c2cccc3cccc(c23)C(=O)N1CCN1CCN(C(=S)Nc2ccccc2)CC1,11,7.8*,-3,11,7
Nc1cccc2c1C(=O)N(C(=O)c1cccc(S(=O)(=O)N3CCCCCC3)c1)C2=O,-5,-2,-1,3,5
COc1cc(NC(=O)Nc2ccccc2OC)c(OC)cc1NC(=O)CN1CCCCC1,12,-1,4.7*,x,-9
Fc1ccc(-c2cc(C(F)(F)F)nc(-n3cccn3)n2)cc1,-12,6,-4,3,-12
COc1cc(OC)cc(C(=O)Nc2nnc(SCC(=O)NCc3ccco3)s2)c1,-14,3,-1,-11,-9
C[C@@H]1CCCCO[C@@H](CN(C)S(C)(=O)=O)[C@@H](C)CN([C@@H](C)CO)C(=O)c2cc(NC(=O)CCCN(C)C)ccc2O1,x,x,x,7,x
CO[C@H]1CN(C)C(=O)c2cc(NS(=O)(=O)c3ccccc3)ccc2OC[C@H](C)N(Cc2ccccn2)C[C@H]1C,x,x,x,-5,x
Nc1nc(NCCCN2CCOCC2)nc(Nc2ccc(F)cc2)c1[N+](=O)[O-],34,8.1*,0,x,-5
CC(C)(C)C(=O)C(Oc1cccc2nonc12)n1cncn1 (stereo not given),-5,-2,35*,-2,2
CC(=O)Oc1ccc(Cn2cnc3cc4ccccc4cc32)cc1,-24,0,5.5*,2,3
COc1ccc(Oc2coc3cc(O)ccc3c2=O)cc1,-5,-1,25*,-1,9
COC(=O)c1cc(OC)c(OC)cc1NC(=O)CCc1ccc(C)o1,-17,-6,-7,1,-6
COC(=O)C[C@@H]1CC[C@H]2[C@@H](COc3ccc(NS(C)(=O)=O)cc3C(=O)N2C)O1,x,x,x,-6,x
CC(C)Oc1ccc(Nc2ncnc3ccccc23)cc1,-3,-2,-2,x,31*
C[C@H](CO)N1C[C@H](C)[C@H](CN(C)C(=O)CCC(F)(F)F)OCCCC[C@H](C)Oc2ccc(NC(=O)c3ccccc3)cc2C1=O,x,x,x,0,x
CC(C)n1c(-c2ccccc2F)n[nH]c1=S,-3,6,5.0*,10,3
O=C1C2C(c3ccccc3)C=CC(c3ccccc3)C2C(=O)N1c1cccnc1 (stereo not given),-13,1,6.2*,x,-15
SMILES,DNA FID counter,VIM-2 inh,IMP-1 inhibitor,RAD54 inh,PvdQ inh
C[C@@H]1CN([C@@H](C)CO)C(=O)Cc2cc(NS(=O)(=O)c3ccc(Cl)cc3)ccc2O[C@@H]1CN(C)S(=O)(=O)c1cn(C)cn1,x,x,x,4,x
COc1ccc(C(=O)Nc2nnc(SCC(=O)NCc3ccco3)s2)c(OC)c1,-19,11*,-1,-9,-12
CCn1cc([N+](=O)[O-])c(C(=O)Nc2ccn(Cc3ccccc3)n2)n1,-7,12*,-3,-2,-4
Cc1ccc(S(=O)(=O)N(C)C[C@H]2OCCCC[C@H](C)Oc3ccc(NS(=O)(=O)c4cn(C)cn4)cc3C(=O)N([C@@H](C)CO)C[C@H]2C)cc1,x,x,x,0,x
CCOc1cc(CNC(C)(C)CO)cc(Br)c1OCc1ccc(Cl)cc1Cl,38*,0,-1,8,1
COc1ccccc1Oc1coc2cc(O)ccc2c1=O,-3,-1,-2,-2,10
CCn1c2ccccc2c2cc([N+](=O)[O-])ccc21,7,-7,-2,x,5
CCOc1ccccc1C(=O)Nc1nnc(SCC(=O)N2CCCC2)s1,x,x,x,-8,x
Cc1noc(C)c1NC(=O)Nc1cccc2c1O[C@@H](CN(C)S(=O)(=O)c1ccc(F)cc1)[C@@H](C)CN([C@@H](C)CO)C2=O,x,x,x,6,x
CCN1CCc2c(sc(NC(=O)c3ccc(S(=O)(=O)N4CCCC4)cc3)c2C(=O)NC)C1,25,8.7*,0,31,-3
C/C(=N\NC(N)=S)c1ccc(-n2ccnc2)cc1,-4,10.0*,-2,10,-10
Cc1ccc(-c2c3c([nH]c(=S)c2C#N)CCCC3)o1,-16,2,9.7*,3,-2
COc1ccc(C(=O)N2C[C@@H]3[C@H](c4ccccc42)[C@H](CO)N3Cc2ccccc2)cc1,x,x,x,-5,x
C[C@H](CO)N1C[C@H](C)[C@@H](CN(C)Cc2ccccc2)Oc2ccc(NS(=O)(=O)c3ccccc3)cc2C1=O,x,x,x,5,x
O=C(O)c1c(C(=O)O)c(-c2ccc(F)cc2)n2c1CCC2,-1,11*,1,x,-5
Cc1ccc[n+](CC(=O)Nc2ccc(Cl)c([N+](=O)[O-])c2)c1,25,8.9*,-1,5,-11
O=C(CSc1ccc2nnc(-c3cccc(F)c3)n2n1)NCc1ccco1,-4,2,0,-4,-8
Cc1ccc(N=Cc2cccc(O)c2O)c(C)c1,5,0,-1,6,-7
CCOc1ccc(OCC)c(NC(=O)C2CCN(S(=O)(=O)c3cccc4nonc34)CC2)c1,-3,-4,-3,-5,-10
O=C(Cc1ccncc1)NCC[C@@H]1CC[C@@H](NC(=O)C2CCCCC2)[C@@H](CO)O1,x,x,x,-3,x
COc1ccc(CN(C)C[C@@H]2Oc3ccc(NC(=O)Cc4cn(C)c5ccccc45)cc3CC(=O)N([C@@H](C)CO)C[C@@H]2C)cc1,x,x,x,13,x
CCOC(=O)/C=C(\C)Sc1cc(=O)oc2ccccc12,-13,2,-3,-11,49*
COC(=O)c1cc(S(=O)(=O)NCCc2ccc(SC)cc2)c[nH]1,-10,-1,34*,-9,-19
CCC(=O)c1ccc(OCCn2cncn2)cc1,-1,-2,-5,-11,-6
c1ccc(CN2CCC(Nc3nc(-c4cccs4)nc4ccccc34)CC2)cc1,59*,3,-3,x,-6
COc1cccc(-c2nn3c(-c4cc(C)[nH]n4)nnc3s2)c1,-13,4,0,3,-6

# Compound activity deposited in PubChem by several laboratories.
